pIC50: −log10 of the molar value. Active and inactive are the calls of the source. The calls are words filed in the database; no cut-off is given here.
Tests used:
[1] = biological target: Bromodomain-containing protein 4 (Homo sapiens, UniProt O60885); experiment: Displacement of 5-FITC labelled (+)-JQ1 from His6-tagged human BRD4 bromodomain 1 expressed in Escherichia coli BL21(DE3) )-codon plus-RIL cells incubated for 4 hrs in dark condition by fluorescence anisotropy binding assay
[2] = AUC (0 to infinity) in ICR mouse at 10 mg/kg, po administered via gavage measured after 0.25 to 24 hrs by UPLC/MS analysis; assay type: ADME, organism-based; design: dose 10 mg/kg, route oral, time infinity; conditions: in vivo
In short: (§1)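 Male ICR mice were dosed orally in 1% DMSO/0.5% HPMC vehicle. Plasma (and brain, where stated) concentrations gave Tmax, Cmax, T1/2, AUC0-t and AUC0-inf.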

MM1.S = experiment: Antiproliferative activity against human MM1S cells after 72 hrs by CCK8 or SRB assay; assay type: functional, cell-based
In short: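 IC50 against MM.1S cell proliferation was taken as the mean of three independent experiments, each run in triplicate, reported with SEM.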

[3] = Cmax in ICR mouse at 10 mg/kg, po administered via gavage measured after 0.25 to 24 hrs by UPLC/MS analysis; assay type: ADME, organism-based; design: dose 10 mg/kg, route oral; conditions: in vivo
In short: (§2)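 Male ICR mice dosed orally in 1% DMSO/0.5% HPMC vehicle; plasma or brain drug levels used to derive Tmax, Cmax, AUC0-t, AUC0-inf and T1/2.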

[4] = Half life in ICR mouse at 10 mg/kg, po administered via gavage measured after 0.25 to 24 hrs by UPLC/MS analysis; assay type: ADME, organism-based; conditions: in vivo; in short: as §2
Cytochrome P450 2C19 = Cytochrome P450 2C19 (Homo sapiens, UniProt P33261); experiment: Time-dependent inhibition of CYP2C19 in human liver microsomes at 10 uM using mephenytoin as substrate preincubated up to 30 mins followed by NADPH generating system addition and measured after 10 mins; assay type: ADME
In short: (§3)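 Human liver microsomes 0.2 mg/mL, 100 mM phosphate pH 7.4, 10 μM test compound, preincubated 0, 5, 10 and 30 min at 37 °C; then NADPH plus probe cocktail (5 μM midazolam, 50 μM testosterone, 5 μM dextromethorphan, 10 μM diclofenac, 50 μM phenacetin, 50 μM S-(+)-mephenytoin) added; 10 min reaction; kobs in units of 10^-4/min.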

Cytochrome P450 1A2 = biological target: T1, Cytochrome P450 1A2 (Homo sapiens, UniProt P05177); experiment: Time-dependent inhibition of CYP1A2 in human liver microsomes at 10 uM using phenacetin as substrate preincubated up to 30 mins followed by NADPH generating system addition and measured after 10 mins; assay type: ADME; in short: as §3
T1 sequence (P05177 whole entry): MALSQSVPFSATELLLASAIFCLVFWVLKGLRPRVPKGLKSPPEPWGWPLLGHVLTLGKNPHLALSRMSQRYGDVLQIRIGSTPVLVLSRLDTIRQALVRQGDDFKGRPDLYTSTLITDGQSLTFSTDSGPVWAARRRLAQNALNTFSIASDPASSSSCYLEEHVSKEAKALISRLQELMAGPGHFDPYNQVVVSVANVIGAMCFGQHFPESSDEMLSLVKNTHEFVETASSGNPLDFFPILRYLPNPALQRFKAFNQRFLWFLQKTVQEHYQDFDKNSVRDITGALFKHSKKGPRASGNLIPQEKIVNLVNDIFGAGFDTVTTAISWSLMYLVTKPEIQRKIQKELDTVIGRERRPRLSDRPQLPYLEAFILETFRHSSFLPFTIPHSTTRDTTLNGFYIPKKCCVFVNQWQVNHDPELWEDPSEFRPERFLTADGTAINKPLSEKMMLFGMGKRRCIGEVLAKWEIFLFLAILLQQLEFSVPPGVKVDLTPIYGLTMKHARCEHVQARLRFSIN

[5] = Metabolic stability in mouse liver microsomes at 1 uM preincubated for 5 mins followed by NADPH addition and measured after 5 to 30 mins by LC/MS/MS analysis; assay type: ADME, Microsome
In short: (§4)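 Liver microsomes (0.5 mg/mL) preincubated 5 min at 37 °C with 1 μM compound in 0.1 M phosphate buffer pH 7.4 containing 1 mM EDTA and 5 mM MgCl2; started with 1 mM NADPH; sampled at 0, 5, 10 and 30 min; quenched with cold acetonitrile; parent remaining quantified by LC/MS/MS.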

[6] = Tmax in ICR mouse at 10 mg/kg, po administered via gavage measured after 0.25 to 24 hrs by UPLC/MS analysis; assay type: ADME, organism-based; conditions: in vivo
In short: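 Male ICR mice dosed orally (3, 10 or 100 mg/kg, per line) in 1% DMSO/0.5% HPMC vehicle; plasma drug levels measured.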

[7] = Metabolic stability in human liver microsomes at 1 uM preincubated for 5 mins followed by NADPH addition and measured after 5 to 30 mins by LC/MS/MS analysis; assay type: ADME, Microsome; in short: as §4
Cytochrome P450 2D6 = Cytochrome P450 2D6 (Homo sapiens, UniProt P10635); experiment: Time-dependent inhibition of CYP2D6 in human liver microsomes at 10 uM using dextromethorphan as substrate preincubated up to 30 mins followed by NADPH generating system addition and measured after 10 mins; assay type: ADME; in short: as §3
Cytochrome P450 3A4 = Cytochrome P450 3A4 (Homo sapiens, UniProt P08684); experiment: Time-dependent inhibition of CYP3A4 in human liver microsomes at 10 uM using midazolam or testosterone as substrate preincubated up to 30 mins followed by NADPH generating system addition and measured after 10 mins; assay type: ADME; in short: as §3
[8] = AUC (0 to t) in ICR mouse at 10 mg/kg, po administered via gavage measured after 0.25 to 24 hrs by UPLC/MS analysis; assay type: ADME, organism-based; design: time 0.25-24 hr, dose 10 mg/kg, route oral; conditions: in vivo; in short: as §1
Cytochrome P450 2C9 = Cytochrome P450 2C9 (Homo sapiens, UniProt P11712); experiment: Time-dependent inhibition of CYP2C9 in human liver microsomes at 10 uM using diclofenac as substrate preincubated up to 30 mins followed by NADPH generating system addition and measured after 10 mins; assay type: ADME; in short: as §3
MV4-11 [9] = experiment: Induction of apoptosis in human MV4-11 cells assessed as reduction in c-IAP1 level after 24 hrs by Western blot analysis; assay type: functional, cell-based
MV4-11 [10] = experiment: Induction of apoptosis in human MV4-11 cells assessed as increase in cleaved caspase-9 level after 24 hrs by Western blot analysis; assay type: functional, cell-based
In short: (§5)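 MV4-11 cells exposed to test agent at the indicated doses for 24 h. Lysates immunoblotted for full-length and cleaved caspase-3, -7, -8 and -9, with GAPDH as the loading reference.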

Homo sapiens = species: Homo sapiens; experiment: Antiproliferative activity against human TY82 cells after 72 hrs by CCK8 or SRB assay; assay type: functional, cell-based
MV4-11 [11] = experiment: Induction of apoptosis in human MV4-11 cells assessed as reduction in c-IAP2 level after 24 hrs by Western blot analysis; assay type: functional, cell-based
MV4-11 [12] = experiment: Antitumor activity against human MV4-11 cells xenografted in Balb/c nude mouse assessed as tumor growth inhibition at 100 mg/kg, po administered once daily and measured twice a week by caliper method relative to control; assay type: functional; conditions: MV4-11, po, read-out: TGI
MV4-11 [13] = experiment: Antiproliferative activity against human MV4-11 cells after 72 hrs by CCK8 or SRB assay; assay type: functional, cell-based
MV4-11 [14] = experiment: Antitumor activity against human MV4-11 cells xenografted in Balb/c nude mouse assessed as tumor growth inhibition at 50 mg/kg, po administered once daily and measured twice a week by caliper method relative to control; assay type: functional; conditions: MV4-11, po, read-out: TGI
MV4-11 [15] = experiment: Induction of apoptosis in human MV4-11 cells after 24 hrs by Annexin V staining based assay; assay type: functional, cell-based
RKO = experiment: Induction of cell cycle arrest in human RKO cells assessed as increase in accumulation at G1 phase at 100 nM after 24 hrs by propidium iodide staining based flow cytometric analysis; assay type: functional
MV4-11 [16] = experiment: Induction of apoptosis in human MV4-11 cells assessed as reduction in XIAP level after 24 hrs by Western blot analysis; assay type: functional, cell-based
MV4-11 [17] = experiment: Induction of apoptosis in human MV4-11 cells assessed as increase in cleaved caspase-8 level after 24 hrs by Western blot analysis; assay type: functional, cell-based; in short: as §5

Chain of Cytochrome P450 3A4 (P08684 whole entry): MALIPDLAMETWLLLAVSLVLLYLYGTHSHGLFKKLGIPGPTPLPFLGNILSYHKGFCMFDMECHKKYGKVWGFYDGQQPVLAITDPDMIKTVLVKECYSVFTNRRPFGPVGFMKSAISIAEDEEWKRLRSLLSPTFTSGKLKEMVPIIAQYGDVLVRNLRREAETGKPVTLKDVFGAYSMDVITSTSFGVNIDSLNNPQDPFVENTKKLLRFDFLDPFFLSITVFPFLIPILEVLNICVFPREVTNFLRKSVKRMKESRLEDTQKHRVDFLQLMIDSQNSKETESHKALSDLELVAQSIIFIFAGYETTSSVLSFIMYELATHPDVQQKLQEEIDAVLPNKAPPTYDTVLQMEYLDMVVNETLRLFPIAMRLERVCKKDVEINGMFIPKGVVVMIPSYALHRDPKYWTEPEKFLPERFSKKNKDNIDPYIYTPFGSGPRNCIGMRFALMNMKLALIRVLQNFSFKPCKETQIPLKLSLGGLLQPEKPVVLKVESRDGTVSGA
Chain of Cytochrome P450 2C19 (P33261 whole entry): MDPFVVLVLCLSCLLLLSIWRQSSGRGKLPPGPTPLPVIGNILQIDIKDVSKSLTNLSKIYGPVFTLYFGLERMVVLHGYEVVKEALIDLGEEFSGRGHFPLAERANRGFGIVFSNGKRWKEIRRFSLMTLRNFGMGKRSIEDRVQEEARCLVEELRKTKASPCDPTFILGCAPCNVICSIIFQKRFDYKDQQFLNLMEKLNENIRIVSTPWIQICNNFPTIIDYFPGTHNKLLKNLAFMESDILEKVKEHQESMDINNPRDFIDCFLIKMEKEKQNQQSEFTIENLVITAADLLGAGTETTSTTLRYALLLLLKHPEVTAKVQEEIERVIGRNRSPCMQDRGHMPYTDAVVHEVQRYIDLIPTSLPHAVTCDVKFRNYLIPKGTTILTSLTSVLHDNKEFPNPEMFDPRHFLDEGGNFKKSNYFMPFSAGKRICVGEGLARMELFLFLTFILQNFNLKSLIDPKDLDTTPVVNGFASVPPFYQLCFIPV
Chain of Cytochrome P450 2D6 (P10635 whole entry): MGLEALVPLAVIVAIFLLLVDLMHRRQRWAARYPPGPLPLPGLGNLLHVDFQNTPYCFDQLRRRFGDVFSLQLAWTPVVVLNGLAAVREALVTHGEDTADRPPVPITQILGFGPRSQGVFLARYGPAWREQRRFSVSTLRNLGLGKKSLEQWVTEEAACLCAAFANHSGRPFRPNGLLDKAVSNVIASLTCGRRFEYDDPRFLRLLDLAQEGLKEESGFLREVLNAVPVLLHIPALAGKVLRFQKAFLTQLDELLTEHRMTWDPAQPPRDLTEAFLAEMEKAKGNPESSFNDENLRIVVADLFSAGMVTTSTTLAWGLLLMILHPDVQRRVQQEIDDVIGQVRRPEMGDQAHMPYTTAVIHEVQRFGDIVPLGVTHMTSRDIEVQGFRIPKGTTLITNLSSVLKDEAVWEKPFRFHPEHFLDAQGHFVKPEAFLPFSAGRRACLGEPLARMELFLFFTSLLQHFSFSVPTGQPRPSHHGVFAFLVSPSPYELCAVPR
Chain of Cytochrome P450 2C9 (P11712 whole entry): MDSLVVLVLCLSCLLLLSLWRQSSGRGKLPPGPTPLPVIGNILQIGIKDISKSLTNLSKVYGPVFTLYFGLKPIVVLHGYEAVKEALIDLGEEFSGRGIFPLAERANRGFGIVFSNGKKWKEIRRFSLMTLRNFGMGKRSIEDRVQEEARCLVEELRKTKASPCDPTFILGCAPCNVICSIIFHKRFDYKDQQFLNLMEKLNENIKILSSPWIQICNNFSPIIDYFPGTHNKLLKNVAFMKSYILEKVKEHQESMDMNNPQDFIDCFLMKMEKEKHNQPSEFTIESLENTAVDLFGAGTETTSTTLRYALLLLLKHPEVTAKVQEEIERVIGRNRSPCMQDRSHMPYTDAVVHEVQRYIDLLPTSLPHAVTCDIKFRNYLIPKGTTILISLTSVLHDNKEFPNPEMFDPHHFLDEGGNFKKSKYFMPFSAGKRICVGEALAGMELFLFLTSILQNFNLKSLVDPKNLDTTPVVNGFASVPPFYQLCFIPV

**Q.** With `Cc1ccc(-n2cnnc2-c2ccc3c(c2)N(C2CC2)C(C)C(=O)N3C)cc1` (stereo unspecified) as the molecule, how does the pIC50 [1] read?
**A.** 8.07

**Q.** And the AUC(0-inf) [2]?
**A.** 164 ng·h/mL

**Q.** What about the pIC50 (MM1.S) of the same molecule?
**A.** 8.17

**Q.** What about the Cmax [3] of the same molecule?
**A.** 163 ng/mL

**Q.** And the half-life [4]?
**A.** 90 min

**Q.** What about the TDI (Cytochrome P450 2C19) of the same molecule?
**A.** Not Active

**Q.** And the TDI (Cytochrome P450 1A2)?
**A.** Not Active

**Q.** And the Stability [5]?
**A.** Stable

**Q.** And the Tmax [6]?
**A.** 18 min

**Q.** And the Stability [7]?
**A.** Stable

**Q.** And the TDI (Cytochrome P450 2D6)?
**A.** Not Active

**Q.** And the TDI (Cytochrome P450 3A4)?
**A.** Not Active

**Q.** And the AUC(0-t) [8]?
**A.** 161 ng·h/mL

**Q.** And the TDI (Cytochrome P450 2C9)?
**A.** Not Active

**Q.** With `Cc1sc2c(c1C)C(c1ccc(Cl)cc1)=N[C@@H](CC(=O)Nc1ccc(O)cc1)c1nnc(C)n1-2` [BIRABRESIB] as the molecule, how does the Activity (MV4-11 [9]) read?
**A.** Dose-dependent effect

**Q.** And the Activity (MV4-11 [10])?
**A.** Dose-dependent effect

**Q.** And the Activity (Homo sapiens)?
**A.** Active

**Q.** And the pIC50 (MM1.S)?
**A.** 8.20

**Q.** And the Activity (MV4-11 [11])?
**A.** Dose-dependent effect

**Q.** And the inhibition in vivo at 100 mg/kg (MV4-11 [12])?
**A.** 87.5%

**Q.** What about the Activity (MV4-11 [13]) of the same molecule?
**A.** Active

**Q.** And the inhibition in vivo at 50 mg/kg (MV4-11 [14])?
**A.** 71.5%

**Q.** What about the Activity (MV4-11 [15]) of the same molecule?
**A.** Active

**Q.** What about the Activity (RKO) of the same molecule?
**A.** Active

**Q.** And the Activity (MV4-11 [16])?
**A.** Dose-dependent effect

**Q.** And the Activity (MV4-11 [17])?
**A.** Dose-dependent effect

From ChEMBL document CHEMBL4414574, “Structure-Based Discovery and Development of a Series of Potent and Selective Bromodomain and Extra-Terminal Protein Inhibitors” (J Med Chem, 2019)
